T cruzi intra = intracellular Trypanosoma cruzi inhibition. AID 651903. actives 4.9% (n = 22,000). intracellular Trypanosoma cruzi in host cells, plate reader. activity score (inhibition), % at 5.01 µM; in the data active = activity score above about 55%;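 also: parasites and compound incubated about four days before reading; 0% = median of neutral control wells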
YB-1 expression = YB-1 expression inhibition. AID 434959. delta delta Cp (YB-1 minus CDIP) (test concentration not listed). U2OS, qRT-PCR YB-1 vs CDIP delta delta Cp, 16 h; active compounds read high; zero = DMSO, each unit about twofold. actives 0.37% (n = 30,000);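 active = delta delta Cp rounded down to an integer at or above 3, about 3 SD of DMSO wells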;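 also: higher means less YB-1 transcript or more CDIP transcript relative to DMSO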
INS-1E ATP HTS = rescue of cytokine-induced death in INS-1E beta cells. INS-1E cytokine-induced death, ATP luminescence, 48 h; normalised: neutral wells 0, positive control 100. actives 0.1% (n = 20,000). AID 488910. protection from cytokine-induced ATP loss, % at 10 µM;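 active = mean replicate protection from cytokine-induced ATP loss at least 50% and at least 75% of replicates each reaching 50%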
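Material: INS-1E rat cells; Quantity: 8000 cells/well; Buffer or medium: phenol-red-free RPMI with 5% fetal bovine serum; Probe or stimulus: cytokine cocktail of IFN-γ, TNF-α and IL-1β; Compound dosing: single test concentration per compound, delivered by pin transfer; Incubation: 48 h co-treatment, 10 min post-lysis read; Signal: CellTiter-Glo luminescence.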
* marks the source's active call; other numbers are inactive results; . = no result given. Only a selection was taken, and hits are over-represented in it overall.

SMILES	T cruzi intra	YB-1 expression	INS-1E ATP HTS
Cc1ccc(S(=O)(=O)Nc2cccc3c2O[C@H](CN(C)Cc2ccc(-c4ccccc4)cc2)[C@@H](C)CN([C@H](C)CO)C3=O)cc1	47	-0.036	-4
C[C@@H]1CN([C@H](C)CO)C(=O)c2cc(NC(=O)Nc3ccc4c(c3)OCO4)ccc2O[C@H]1CN(C)Cc1ccc(Oc2ccccc2)cc1	-6	-0.092	.
C[C@@H]1CN([C@H](C)CO)C(=O)Cc2cc(NC(=O)Nc3cccc4ccccc34)ccc2O[C@H]1CN(C)CC1CCCCC1	68*	-0.36	1
C[C@@H]1CN([C@@H](C)CO)C(=O)c2cccc(NC(=O)C3CCCCC3)c2O[C@@H]1CN(C)Cc1ccc(Oc2ccccc2)cc1	17	-0.25	-65
C[C@@H]1CN([C@@H](C)CO)C(=O)Cc2cc(NC(=O)c3ccncc3)ccc2O[C@@H]1CN(C)C(=O)NC1CCCCC1	-15	-0.095	3
C[C@@H]1CN([C@H](C)CO)C(=O)c2cccc(NC(=O)C3CCCCC3)c2O[C@H]1CN(C)Cc1ccc(Oc2ccccc2)cc1	69*	-0.48	-27
Cc1ccc(S(=O)(=O)Nc2ccc3c(c2)C(=O)N([C@H](C)CO)C[C@H](C)[C@H](CN(C)C(=O)CCC(F)(F)F)OCCCC[C@@H](C)O3)cc1	0	0.083	3
CC(C)CNP(=O)(OC1CC(C)CCC1C(C)C)c1ccccc1 (centres undefined)	.	-0.14	.
C[C@@H]1CN([C@H](C)CO)C(=O)c2cccc(NC(=O)c3ccc(-c4nccs4)cc3)c2O[C@@H]1CN(C)Cc1ccc(-c2ccccc2)cc1	42	-0.23	-43
C[C@H]1CN([C@@H](C)CO)C(=O)c2cccc(NC(=O)c3ccncc3)c2O[C@@H]1CN(C)CC1CCCCC1	86*	-0.63	-16
C=CCNC(=O)CSc1nccc(-c2sc3sc(Br)c(C)c3c2C)n1	.	0.55	.
C[C@@H]1CN([C@H](C)CO)C(=O)c2cc(N(C)C)ccc2O[C@H]1CN(C)C(=O)Nc1ccc(C(F)(F)F)cc1	2	0.41	-2
C[C@H](C[C@@H](O)[C@](C)(O)[C@H]1CC[C@@]2(O)C3=CC(=O)[C@@H]4C[C@@H](O)[C@@H](O)C[C@]4(C)C3CC[C@]12C)C(C)(C)O (some centres undefined)	.	-0.052	.
C[C@@H]1CCCCO[C@H](CN(C)C(=O)Nc2ccc3c(c2)OCO3)[C@@H](C)CN([C@H](C)CO)C(=O)c2cc(NC(=O)Nc3ccc4c(c3)OCO4)ccc2O1	-1	-0.049	3
C[C@@H]1CCCCO[C@@H](CN(C)C(=O)CCCN(C)C)[C@@H](C)CN([C@H](C)CO)C(=O)c2cc(NS(C)(=O)=O)ccc2O1	.	9.7*	-8
C[C@H](CO)N1C[C@H](C)[C@H](CN(C)Cc2ccc(C(=O)Nc3ccccc3N)cc2)Oc2ccc(NC(=O)Cc3ccccc3)cc2CC1=O	64*	-0.62	45
C[C@H]1CN([C@@H](C)CO)C(=O)Cc2cc(NC(=O)Nc3cccc4ccccc34)ccc2O[C@H]1CN(C)Cc1ccc(C(=O)Nc2ccccc2N)cc1	74*	-0.32	-9
CCCCN(CCCC)c1ccc(/C=N/NC(=O)CCCCCCC(=O)OC)cc1	58*	-0.21	-6
Cc1ccc(S(=O)(=O)N(C)C[C@H]2Oc3c(NC(=O)c4nc5ccccc5s4)cccc3C(=O)N([C@@H](C)CO)C[C@@H]2C)cc1	75*	-0.14	-12
Cc1noc(C)c1NC(=O)Nc1ccc2c(c1)C(=O)N([C@H](C)CO)C[C@@H](C)[C@@H](CN(C)C(=O)Nc1ccccc1)O2	-28	-0.1	-1
C[C@@H]1CN([C@H](C)CO)C(=O)c2cc(NS(=O)(=O)c3ccc(F)cc3)ccc2O[C@H]1CN(C)C(=O)Nc1ccc(C(F)(F)F)cc1	2	0.2	-6
C[C@@H]1CN([C@@H](C)CO)C(=O)c2cccc(NS(=O)(=O)c3ccc(Cl)cc3)c2O[C@@H]1CN(C)Cc1ccc(-c2ccccc2)cc1	63*	-0.89	-73
C[C@@H]1CN([C@@H](C)CO)C(=O)c2cc(NS(=O)(=O)c3cccs3)ccc2O[C@@H]1CN(C)C(=O)Nc1ccc2c(c1)OCO2	-4	0.26	-1
C[C@@H]1CCCCO[C@H](CN(C)Cc2ccc(C(F)(F)F)cc2)[C@@H](C)CN([C@H](C)CO)C(=O)c2cc(NC(=O)Nc3cccc4ccccc34)ccc2O1	74*	0.075	-4

High-throughput results deposited in PubChem by Broad Institute.
